High-throughput results from PubChem BioAssay.
A selection: hits, their analogues and other compounds. The true share with any hit is near 0.99%.
STK33 inh: human STK33 kinase inhibition. Q9BYT3. purified STK33, MBP phosphorylation, ADP-Glo luminescence. inhibition, % at 10 µM. 320,000 tested, 0.073% active. AID 2661;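 active = inhibition at or above 25%, using the most active replicate where run in duplicate; inactive = inhibition below 25%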
GSK3 alpha inh: blocks human GSK-3 alpha kinase | P49840 | ADP-Glo luminescence, 60 min | inhibition, % at 10 µM | 320,000 tested, 0.1% active | AID 2650;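 active = more than half of replicates show inhibition above 20%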;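 also: GST-tagged GSK-3 alpha with peptide substrate and 25 µM ATP; 0% = DMSO neutral wells and 100% = GW8510 positive control wells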
DYRK1A inh: blocks rat Dyrk1A kinase activity; inhibition, % at 12.5 µM; ADP-Glo luminescence, NFATc1 peptide; Q63470; AID 504441; 310,000 tested, 0.43% active; in the data active = inhibition above about 50%;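 also: plate controls were vehicle with enzyme for no effect and no enzyme for full effect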
Rce1 inh: yeast Ras-converting enzyme inhibition. 290,000 tested, 0.27% active. AID 2563. calls only. yeast membranes, quenched prenylated peptide cleavage fluorescence. Q03530;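 active = fall in fluorescence gain of 50% or more versus controls, with final raw signal at or below 3038400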;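 also: plate controls were neutral control wells for no effect and wells lacking membranes for full effect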
Target sequence (Q03530 whole entry, looked up): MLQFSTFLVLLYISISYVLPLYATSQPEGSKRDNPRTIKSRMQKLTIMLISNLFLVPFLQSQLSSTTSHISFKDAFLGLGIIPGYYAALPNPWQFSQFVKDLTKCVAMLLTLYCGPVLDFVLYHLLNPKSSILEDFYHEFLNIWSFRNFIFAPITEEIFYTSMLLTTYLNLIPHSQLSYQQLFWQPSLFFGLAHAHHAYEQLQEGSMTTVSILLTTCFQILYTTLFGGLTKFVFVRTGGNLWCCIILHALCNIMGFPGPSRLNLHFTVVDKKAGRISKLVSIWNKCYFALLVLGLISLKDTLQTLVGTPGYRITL
GSK3B inh: human GSK3beta kinase inhibition. P49841. GST-GSK3beta kinase, ADP-Glo luminescence, 60 min; active compounds read low. activity score (negative = inhibition), % at 10 µM. 300,000 tested, 0.038% active;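 active = more than half of replicate wells score below -50%, meaning over 50% inhibition versus plate controls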;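 also: 0% = median DMSO wells and -100% = median GW8510 positive control wells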
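test system = GST-tagged human GSK3beta kinase, cell-free | reagent = 25 µM ATP with peptide substrate | dosing = one dose of 10 µM per compound | schedule = 60 min reaction, RT | detection = luminescent ADP-Glo measurement of ADP formed | control set = DMSO neutral wells and GW8510 at 20 µM as positive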
AI-2 QS mod: Vibrio harveyi AI-2 quorum sensing modulation. Vibrio harveyi JMH597 AI-2 luminescence/OD600 ratio, 9 h; active compounds read low; strain lacks LuxN and CqsS sensors; 0 = neutral-control median. activity change, % at 7.5 µM. 300,000 tested, 0.4% active. AID 2094; in the data active = activity change below about -75%, passing the limit was not always enough;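 also: luminescence divided by OD600 gain over 9 h not by final OD600 alone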
Active calls of the source: *; i = inactive; · = no result shown; + = active, no number.

SMILES	STK33 inh	GSK3 alpha inh	DYRK1A inh	Rce1 inh	GSK3B inh	AI-2 QS mod
COc1ccc(C(=O)OCC(=O)c2c[nH]c3ccccc23)cc1OC	0	17	5	·	·	·
O=C(CSc1nnc(-c2ccc(O)cc2)o1)Nc1ccccc1	-3	52*	2	·	·	·
COc1cccc2sc3ccc(C#CC4(O)CCCCC4)cc3c(=O)c12	-2	-2	16	+	1	-45
Cc1ccc(-c2cc(C)nc3nc(N)nn23)cc1	1	1	5	+	3	21
O=C(Nc1cccc(Cl)c1)Nc1csc([N+](=O)[O-])c1	1	-3	7	i	1	-91*
COc1ccc(-c2c[n+]3c4n2CCCCC4=C(c2ccc(Br)cc2)C3)cc1	-3	-3	-5	+	-2	7
CCCOC(=O)c1ccc(NC(=O)/C=C/c2cccs2)cc1	-1	-1	-3	i	-1	27
O=C(NCCc1ccc(Cl)cc1)Nc1ccc(F)cc1	1	3	0	i	0	2
COc1ccc(Cc2nc3ccc(C(=O)N4CCCC4)cc3o2)cc1OC	-1	-3	-1	i	8	-2
COc1cccc(C2CC(=O)Nc3n[nH]c(-c4ccccc4)c32)c1OC (stereo not drawn)	0	61*	-4	i	-23	13
COc1cc(-c2nc3ccccn3c2/N=C/c2ccccc2)ccc1O	-1	-5	2	+	-7	2
C#CCNC(=O)C1=C[C@H](C(C)(C)C)C[C@H](OCCCCO)O1	-1	-3	0	i	1	22
Nc1c(Cl)cc(C2=NCCn3nc4cc(C(F)(F)F)ccc4c32)cc1Cl	0	-1	17	+	2	15
Cc1ccccc1OCC(=O)O/N=C(\N)Cc1cccs1	1	-5	·	i	1	5
CCc1nc(Nc2ccncc2)c2oc3ccccc3c2n1	1	0	13	+	2	17
CCN1CCN(c2cc(C)c3cc(NC(=O)c4ccc(Br)o4)ccc3n2)CC1	29*	-2	4	i	1	4
NC(=O)c1sc2nc(-c3ccco3)ccc2c1N	27*	13	47	i	-9	29
c1csc(C2=Nn3c(nnc3-c3ccncc3)SC2)c1	4	87*	31	i	-26	24
CC(C)(OC(=O)c1ccc(F)cc1)c1cc2ccccc2c(=O)o1	-1	-1	-4	·	·	·
CC(C)C1CCN(C(=O)C2CCC(=O)N(CCc3ccc(Cl)cc3)C2)CC1 (stereo not drawn)	3	2	2	·	-4	54
C#CCOCCOCCOCCNc1nc(N2CCN(C(=O)CCCCCCCCCCNC(=O)[C@H]([C@@H](C)CC)n3cc(CCCCCN)nn3)CC2)nc(N2CCN(C(=O)CCCCCCCCCCNC(=O)[C@H](CO)n3cc(CCCCCN)nn3)CC2)n1	9	28	55*	·	·	·
N/C(=N\OC(=O)c1ccccc1Cl)c1cccc([N+](=O)[O-])c1	-1	1	·	i	-3	7
O=C(O)c1ccc(N=Nc2c(O)[nH]c3ccc(Br)cc23)cc1	1	64*	9	i	2	5
CC(=O)c1ccc(-n2ccnc2)cc1	-7	0	-3	i	-5	19
CSc1ccc(S(=O)(=O)NCC(=O)OCC(=O)NCc2cccs2)cc1[N+](=O)[O-]	-2	-1	8	i	2	22
SMILES	STK33 inh	GSK3 alpha inh	DYRK1A inh	Rce1 inh	GSK3B inh	AI-2 QS mod
CC(=O)Oc1cc(O)c2c(=O)c(OC(C)=O)c(-c3ccc(OC(C)=O)c(OC(C)=O)c3)oc2c1	11	29	86*	i	-22	55
CCN(c1ccccc1)S(=O)(=O)c1ccc(OC)c(NC(=O)CCc2nc3ccccc3c(=O)[nH]2)c1	-1	-1	-3	i	4	35
Cn1nnnc1Sc1ncnc2scc(-c3cccs3)c12	1	5	59*	·	·	·
Cc1cc(C(C)(C)C)cc(C)c1S(=O)(=O)N1CCN(C(=O)c2cc([N+](=O)[O-])c[nH]c2=O)CC1	-1	-4	-2	i	3	11
COc1ccc(Nc2nc(N)c(C(=O)c3ccc(OC)cc3)s2)cc1	4	77*	·	i	-65*	5
NC(=O)[C@@H]1CC2(CC(c3cccc(NC(=O)CC(c4ccccc4)c4ccccc4)c3)=NO2)CN1C(=O)c1ccc(Cl)cc1 (stereo partly drawn)	-1	-4	1	+	3	17
COc1cc(/C=N/n2c(-c3cc(C)[nH]n3)n[nH]c2=S)ccc1O	31*	10	11	i	-2	30
Cc1ccc(OCCC(=O)OCC(=O)Nc2ccc(F)cc2)cc1	·	-4	-5	i	5	12
O=C(O)c1ccc(N/N=C/c2c(F)cccc2Cl)cc1	-1	-2	7	i	-1	-79*
c1ccc(CCNc2ccnc3cc4ccccc4cc23)cc1	·	·	13	+	1	24
O=C1C(=O)N(C/C=C/c2ccccc2)c2ccccc21	0	-4	5	+	-1	24
CCOc1ccc(C(=O)COC(=O)Cn2cnc3c2c(=O)n(C)c(=O)n3C)cc1	-1	3	·	·	·	·
N#C/C(=C\c1cccs1)c1nc2ccccc2[nH]1	-1	-1	2	i	-4	34
Cc1ccc(N=Cc2c(O)n(C)c(=O)n(C)c2=O)nc1	0	-2	-6	+	-3	37
COc1cc(OC)cc(OC(=O)C2CCN(S(=O)(=O)c3ccc(OC)c(OC)c3)CC2)c1	-3	-2	0	i	-3	3
Cc1ccc(C2(C)NC(=O)N(CC(=O)Nc3ccc4c(c3)CCC4)C2=O)cc1 (stereo not drawn)	-1	11	·	·	·	·
COC(=O)c1sccc1NC(=O)Nc1ccccc1Cl	3	·	13	i	-2	34
O=C(c1ccco1)N1CCN(Cc2csc(-c3ccccc3Cl)n2)CC1	0	-1	-5	i	4	6
CC(/C=C/c1ccccc1)=N/O	0	5	1	i	0	12
O=C1NC2(C=Cc3c(ccc4ccccc34)O2)Oc2ccccc21 (stereo not drawn)	-1	·	6	+	-2	8
CCn1cc(/C=C(\NC(=O)c2ccccc2F)C(=O)N2CCOCC2)c2ccccc21	-2	-2	-1	+	-2	5
Cc1ccc(NC(=O)CN(C)C(=O)c2cc(-c3cccs3)nn2-c2ccccc2)cc1	-1	1	·	·	·	·
CN(C)S(=O)(=O)c1ccc(NC(=O)/C=C/c2ccccc2Cl)cc1	·	·	·	+	-1	-93*
CCN1/C(=C/C(C)=C/c2sc3ccccc3[n+]2CC)Sc2ccccc21	19	48	26	i	-33	-170*
Cc1ccc(N2C(=O)CCC2=O)c(C)c1	-2	-2	1	i	-5	9
C[C@H](CO)N1C[C@H](C)[C@@H](CN(C)C(=O)Nc2ccc3c(c2)OCO3)Oc2c(NC(=O)Cc3ccccc3)cccc2C1=O	·	·	-2	·	·	·
Cc1ccc(NC(=O)CN2C(=O)NC3(CCc4ccccc43)C2=O)cc1Cl (stereo not drawn)	-1	0	-5	i	0	-90*
S=C(NCc1ccco1)Nc1cc(-c2ccccc2)[nH]n1	3	11	-5	i	5	-81*
Cc1cc(C)nc(SCc2cn3c(C)cccc3n2)n1	-1	0	·	i	2	16
